This is an account of results in ChEMBL document CHEMBL4619781 (J Med Chem, 2020).

Assay [1] deals with SF-295. The assay is described as follows: Cytotoxicity against human SF295 cells assessed as reduction in cell viability measured after 72 hrs by CellTiter 96 aqueous one solution assay. The format is functional, cell-based. Conditions: SF-295, 72 h. In outline:
(§1)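 Cells diluted to 5 × 10^4 cells/mL in RPMI 1640 or DMEM with 10% FBS, streptomycin and penicillin; plated and incubated 24 h at 37 °C, 5% CO2. Medium replaced, then serial dilutions added from DMSO at final 0–1000 nM for 72 h. Absorbance at 490 nm read after 30–60 min with reagent. Mean ± SD of three replicates; EC50 by curve fitting.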

For assay [2], the system named is SK-MEL-5. Put plainly: Cytotoxicity against human SK-MEL-5 cells assessed as reduction in cell viability measured after 72 hrs by CellTiter 96 aqueous one solution assay. In kind it is functional, cell-based. The note with it: SK-MEL-5, 72 h. Summed up: as §1
For assay [3], the system named is MDA-MB-231. The assay is described as follows: Cytotoxicity against human MDA-MB-231 cells assessed as reduction in cell viability measured after 72 hrs by CellTiter 96 aqueous one solution assay. In kind it is functional, cell-based. Conditions: MDA-MB-231, 72 h. Summed up:
as §1

Assay [4] concerns NCI-H226. The assay is described as follows: Cytotoxicity against human NCI-H226 cells assessed as reduction in cell viability measured after 72 hrs by CellTiter 96 aqueous one solution assay. The note with it: NCI-H226, 72 h. In kind it is functional, cell-based. Summed up: as §1
The subject of assay [5] is DNA. Put plainly: Induction of Escherichia coli plasmid pUC19 DNA cleavage assessed as increase in relaxation of supercoiled plasmid DNA measured after 24 hrs by SYBR green staining based gel electrophoresis. The format is nucleic-acid assay. Summed up:
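Supercoiled pUC19 (25 nM plasmid, […]) in Dulbecco's PBS pH 7.4 with 5% DMSO and varying compound concentrations, with or without 1 mM reduced glutathione, 37 °C for 24 h, in triplicate. Run on 1% agarose gel in TAE at 100 V for 1 h. Supercoiled (form I) band intensity normalized to DMSO controls.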

pEC50: −log10 of the molar value. Active and inactive are the calls of the source. The calls are words filed in the database; no cut-off is given here.

The pEC50 is the negative decadic logarithm of the EC50, by convention in mol/L. In the case of `COC(=O)[C@H](O)[C@@](C)(O)[C@@]12O[C@]13c1cc(O)c4c(c1N[C@H]2C#C/C=C\C#C[C@H]3O)C(=O)c1cc(OC)ccc1C4=O`, the pEC50 in assay [1] is 7.68; in assay [2], 7.72; in assay [3], 7.85; in assay [4], 7.17. Also, in assay [5], the outcome was Active.

As to `C#CCOc1ccc2c(c1O)C(=O)c1c3c(cc(O)c1C2=O)[C@@]12O[C@@]1([C@](C)(O)[C@@H](O)C(=O)OC)[C@H](C#C/C=C\C#C[C@H]2O)N3`, the pEC50 in assay [1] is 8.55; in assay [2], 8.55; in assay [3], 8.43; in assay [4] it was 7.59. Besides, the result in assay [5] was Active.

With `COC(=O)[C@H](O)[C@@](C)(O)[C@@]12O[C@]13c1cc(O)c4c(c1N[C@H]2C#C/C=C\C#C[C@H]3O)C(=O)c1c(ccc(OC)c1O)C4=O`, the pEC50 in assay [1] was 8.40; in assay [2] it was 8.55; in assay [3] it was 8.30; in assay [4] it was 7.49. In addition, the outcome in assay [5] was Active.

On to `COC(=O)[C@H](O)[C@@](C)(O)[C@@]12O[C@]13c1cc(O)c4c(c1N[C@H]2C#C/C=C\C#C[C@H]3O)C(=O)c1c(ccc(O)c1O)C4=O`, for which the pEC50 is 7.35 in assay [1], 7.49 in assay [2], 7.47 in assay [3] and 7.18 in assay [4]. In assay [5], the result was Active.

As to `COc1ccc2c(c1O)C(=O)c1c3c(cc(O)c1C2=O)[C@@]12O[C@@]1([C@@H](C)O)[C@H](C#C/C=C\C#C[C@H]2O)N3`, the pEC50 is 9.35 in assay [1], 9.13 in assay [2], 8.96 in assay [3] and 8.38 in assay [4]. Moreover, the outcome in assay [5] was Active.

Turning to `COC(=O)[C@H](O)[C@@](C)(O)[C@@]12O[C@]13c1cc(O)c4c(c1N[C@H]2C#C/C=C\C#C[C@H]3O)C(=O)c1c(ccc(OCC(C)=O)c1O)C4=O`, the pEC50 in assay [1] was 8.96; in assay [2] it was 9.10; in assay [3] it was 9.05; in assay [4], 8.43. Moreover, the outcome in assay [5] was Active.

As to `COC(=O)[C@H](O)[C@@](C)(O)[C@@]12O[C@]13c1cc(O)c4c(c1N[C@H]2C#C/C=C\C#C[C@H]3O)C(=O)c1cc(O)ccc1C4=O`, the pEC50 in assay [1] is 7.29; in assay [2], 7.44; in assay [3] it was 7.43; in assay [4] it was 7.12. Besides, in assay [5], the outcome was Active.
